# Laboratory results taken from ChEMBL document CHEMBL4130374, “Discovery of 9H-purins as potential tubulin polymerization inhibitors: Synthesis, biological evaluation and structure-activity relationships” (Eur J Med Chem, 2017).
# Assays:
# K562 = assay: Antiproliferative activity against human K562 cells after 48 hrs by MTT assay; format: functional; details: K562, 48 h
# Outline: (§1)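 Log-phase cells, harvested by trypsinization, seeded 24 h, then exposed to a range of compound concentrations for 48 h. Culture in RPMI 1640 with 4% FBS, penicillin/streptomycin, 37°C, 5% CO2. DMSO below 1% final; 5-Fu as positive control. Readout is MTT (0.5 mg/mL, 4 h), formazan dissolved in DMSO, absorbance at 570 nm. GI50 = 50% growth inhibition versus untreated cells; means ± SD of at least two independent experiments.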
# SH-SY5Y [1] = assay: Antiproliferative activity against human SH-SY5Y cells after 48 hrs by MTT assay; format: functional; outline: as §1
# AGS [2] = assay: Antiproliferative activity against human AGS cells after 48 hrs by MTT assay; format: functional; outline: as §1
# Tubulin (Sus scrofa) = assay: Inhibition of pig brain tubulin polymerization at 10 uM by spectrophotometry relative to control
# [3] = Cytotoxicity against mouse HT22 cells after 48 hrs by MTT assay; format: cell-based, HT-22
# Outline: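 MTT readout after 48 h exposure; CC50 is the 50% cytotoxic concentration, mean of three repeated experiments.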
# [4] = Selectivity ratio of GI50 for human K562 cells to GI50 for human SH-SY5Y cells; format: functional
# [5] = Selectivity ratio of GI50 for human AGS cells to GI50 for human SH-SY5Y cells; format: functional
# [6] = Selectivity index, ratio of GI50 for mouse HT22 cells to GI50 for human SH-SY5Y cells; format: toxicity; details: HT22 cells and SH-SY5Y cells, read-out: RatioGI50
# SH-SY5Y [7] = assay: Potency index, ratio of 5-Fu GI50 to test compound GI50 for human SH-SY5Y cells; format: functional
# AGS [8] = assay: Cell cycle arrest in human AGS cells assessed as accumulation at G0/G1 phase at 50 nM after 24 hrs by propidium iodide staining based flow cytometry (reference value: 52.87%); format: functional
# Outline: (§2)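 Cells washed twice in ice-cold PBS, fixed in ice-cold 70% ethanol, treated with 0.1 mg/mL RNase, stained with propidium iodide. Phase distribution determined by flow cytometry.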
# AGS [9] = assay: Cell cycle arrest in human AGS cells assessed as accumulation at S phase at 50 nM after 24 hrs by propidium iodide staining based flow cytometry (reference value: 37.94%); format: functional; outline: as §2
# AGS [10] = assay: Cell cycle arrest in human AGS cells assessed as accumulation at G2/M phase at 50 nM after 24 hrs by propidium iodide staining based flow cytometry (reference value: 9.18%); format: functional; outline: as §2
# [11] = Selectivity index, ratio of GI50 for mouse HT22 cells to GI50 for human AGS cells; format: toxicity; details: HT22 cells and AGS cells, read-out: RatioGI50
# AGS [12] = assay: Cell cycle arrest in human AGS cells assessed as accumulation at G0/G1 phase at 0.25 uM after 24 hrs by propidium iodide staining based flow cytometry (reference value: 52.87%); format: functional; outline: as §2
# AGS [13] = assay: Cell cycle arrest in human AGS cells assessed as accumulation at S phase at 0.25 uM after 24 hrs by propidium iodide staining based flow cytometry (reference value: 37.94%); format: functional; outline: as §2
# AGS [14] = assay: Cell cycle arrest in human AGS cells assessed as accumulation at G2/M phase at 0.25 uM after 24 hrs by propidium iodide staining based flow cytometry (reference value: 9.18%); format: functional; outline: as §2
# AGS [15] = assay: Cell cycle arrest in human AGS cells assessed as accumulation at G0/G1 phase at 0.5 uM after 24 hrs by propidium iodide staining based flow cytometry (reference value: 52.87%); format: functional; outline: as §2
# AGS [16] = assay: Cell cycle arrest in human AGS cells assessed as accumulation at S phase at 0.5 uM after 24 hrs by propidium iodide staining based flow cytometry (reference value: 37.94%); format: functional; outline: as §2
# AGS [17] = assay: Cell cycle arrest in human AGS cells assessed as accumulation at G2/M phase at 0.5 uM after 24 hrs by propidium iodide staining based flow cytometry (reference value: 9.18%); format: functional; outline: as §2
# AGS [18] = assay: Cell cycle arrest in human AGS cells assessed as accumulation at G0/G1 phase at 1 uM after 24 hrs by propidium iodide staining based flow cytometry (reference value: 52.87%); format: functional; outline: as §2
# AGS [19] = assay: Cell cycle arrest in human AGS cells assessed as accumulation at S phase at 1 uM after 24 hrs by propidium iodide staining based flow cytometry (reference value: 37.94%); format: functional; outline: as §2
# AGS [20] = assay: Cell cycle arrest in human AGS cells assessed as accumulation at G2/M phase at 1 uM after 24 hrs by propidium iodide staining based flow cytometry (reference value: 9.18%); format: functional; outline: as §2
# AGS [21] = assay: Cell cycle arrest in human AGS cells assessed as accumulation at G0/G1 phase at 2 uM after 24 hrs by propidium iodide staining based flow cytometry (reference value: 52.87%); format: functional; outline: as §2
# AGS [22] = assay: Cell cycle arrest in human AGS cells assessed as accumulation at S phase at 2 uM after 24 hrs by propidium iodide staining based flow cytometry (reference value: 37.94%); format: functional; outline: as §2
# AGS [23] = assay: Cell cycle arrest in human AGS cells assessed as accumulation at G2/M phase at 2 uM after 24 hrs by propidium iodide staining based flow cytometry (reference value: 9.18%); format: functional; outline: as §2
# AGS [24] = assay: Induction of apoptosis in human AGS cells assessed as viable cells at 0.25 uM after 24 hrs by Annexin V-FITC/propidium iodide-double staining based flow cytometry (reference value: 69.90%); format: functional; details: read-out: Activity
# AGS [25] = assay: Induction of apoptosis in human AGS cells assessed as early apoptotic cells at 0.25 uM after 24 hrs by Annexin V-FITC/propidium iodide-double staining based flow cytometry (reference value: 12.80%); format: functional
# AGS [26] = assay: Induction of apoptosis in human AGS cells assessed as late apoptotic cells at 0.25 uM after 24 hrs by Annexin V-FITC/propidium iodide-double staining based flow cytometry (reference value: 16.90%); format: functional
# AGS [27] = assay: Induction of apoptosis in human AGS cells assessed as necrotic cells at 0.25 uM after 24 hrs by Annexin V-FITC/propidium iodide-double staining based flow cytometry (reference value: 0.40%); format: functional
# AGS [28] = assay: Induction of apoptosis in human AGS cells assessed as viable cells at 0.5 uM after 24 hrs by Annexin V-FITC/propidium iodide-double staining based flow cytometry (reference value: 69.90%); format: functional; details: read-out: Activity
# AGS [29] = assay: Induction of apoptosis in human AGS cells assessed as early apoptotic cells at 0.5 uM after 24 hrs by Annexin V-FITC/propidium iodide-double staining based flow cytometry (reference value: 12.80%); format: functional
# AGS [30] = assay: Induction of apoptosis in human AGS cells assessed as late apoptotic cells at 0.5 uM after 24 hrs by Annexin V-FITC/propidium iodide-double staining based flow cytometry (reference value: 16.90%); format: functional
# AGS [31] = assay: Induction of apoptosis in human AGS cells assessed as necrotic cells at 0.5 uM after 24 hrs by Annexin V-FITC/propidium iodide-double staining based flow cytometry (reference value: 0.40%); format: functional
# AGS [32] = assay: Induction of apoptosis in human AGS cells after 24 hrs by Annexin V-FITC/propidium iodide-double staining based flow cytometry; format: functional, cell-based
# AGS [33] = assay: Cell cycle arrest in human AGS cells assessed as accumulation at G2/M phase after 24 hrs by propidium iodide staining based flow cytometry; format: functional; outline: as §2
smiles,measurement,setting,value
COc1ccc(N(C)c2nc(Cl)nc3c2ncn3Cc2ccc(OC)c(OC)c2)cc1,GI50,K562,27 µM
same,GI50,SH-SY5Y [1],7.3 µM
same,GI50,AGS [2],56 µM
same,inhibition,Tubulin (Sus scrofa),25%
COc1ccc(N(C)c2ncnc3c2ncn3Cc2cc(OC)c(OC)c(OC)c2)cc1,GI50,K562,> 100 µM
same,GI50,SH-SY5Y [1],0.26 µM
same,GI50,AGS [2],> 100 µM
same,CC50 at 48 h,[3],23 µM
same,RatioGI50,[4],>230
same,RatioGI50,[5],>230
same,selectivity ratio,[6],88
same,RatioGI50,SH-SY5Y [7],46
same,inhibition,Tubulin (Sus scrofa),20%
COc1ccc(N(C)c2ncnc3c2ncn3Cc2ccc(OC)c(OC)c2)cc1,GI50,K562,> 100 µM
same,GI50,SH-SY5Y [1],0.43 µM
same,GI50,AGS [2],> 100 µM
same,CC50 at 48 h,[3],> 100 µM
same,RatioGI50,[4],>230
same,RatioGI50,[5],>230
same,selectivity ratio,[6],230
same,RatioGI50,SH-SY5Y [7],28
same,inhibition,Tubulin (Sus scrofa),18%
COc1ccc(N(C)c2nc(Cl)nc3c2ncn3Cc2cc(OC)c(OC)c(OC)c2)cc1,GI50,K562,41 µM
same,GI50,SH-SY5Y [1],3 µM
same,GI50,AGS [2],85 µM
same,inhibition,Tubulin (Sus scrofa),12%
COc1ccc(N(C)c2nc(Cl)nc3c2ncn3Cc2cc(OC)cc(OC)c2)cc1,GI50,K562,42 µM
same,GI50,SH-SY5Y [1],> 100 µM
same,GI50,AGS [2],69 µM
COc1ccc(Cn2cnc3c(N(C)c4ccc(OC)cc4)ncnc32)cc1,GI50,K562,> 100 µM
same,GI50,SH-SY5Y [1],27 µM
same,GI50,AGS [2],> 100 µM
COc1cc(Cn2cnc3c(Cl)ncnc32)cc(OC)c1OC,GI50,K562,> 50 µM
same,GI50,SH-SY5Y [1],> 100 µM
same,GI50,AGS [2],> 50 µM
COc1cc2c(c(OC)c1OC)-c1ccc(OC)c(=O)cc1[C@@H](NC(C)=O)CC2 [COLCHICINE],GI50,K562,0.02 µM
same,GI50,SH-SY5Y [1],0.04 µM
same,GI50,AGS [2],0.04 µM
same,Activity,AGS [8],1.2%
same,Activity,AGS [9],12.58%
same,Activity,AGS [10],86.22%
COc1ccc(N(C)c2ncnc3[nH]cnc23)cc1,GI50,K562,> 100 µM
same,GI50,SH-SY5Y [1],> 100 µM
same,GI50,AGS [2],> 100 µM
COc1ccc(Cn2cnc3c(N(C)c4ccc(OC)cc4)nc(Cl)nc32)cc1,GI50,K562,> 100 µM
same,GI50,SH-SY5Y [1],31 µM
same,GI50,AGS [2],> 100 µM
COc1ccc(Cn2cnc3c(Cl)nc(Cl)nc32)cc1,GI50,K562,36 µM
same,GI50,SH-SY5Y [1],7.7 µM
same,GI50,AGS [2],19 µM
same,inhibition,Tubulin (Sus scrofa),25%
O=c1[nH]cc(F)c(=O)[nH]1 [FLUOROURACIL],GI50,K562,19 µM
same,GI50,SH-SY5Y [1],12 µM
same,GI50,AGS [2],25 µM
COc1ccc(N(C)c2nc(Cl)nc3c2ncn3C)cc1,GI50,K562,2.3 µM
same,GI50,SH-SY5Y [1],3.4 µM
same,GI50,AGS [2],0.26 µM
same,CC50 at 48 h,[3],> 100 µM
same,selectivity ratio,[6],23
same,selectivity ratio,[11],430
same,Activity,AGS [12],50.11%
same,Activity,AGS [13],39.78%
same,Activity,AGS [14],10.11%
same,Activity,AGS [15],47.34%
same,Activity,AGS [16],39.98%
same,Activity,AGS [17],12.68%
same,Activity,AGS [18],36.62%
same,Activity,AGS [19],38.2%
same,Activity,AGS [20],25.18%
same,Activity,AGS [21],21.64%
same,Activity,AGS [22],14.87%
same,Activity,AGS [23],63.49%
same,viability at 0.25 µM,AGS [24],63.5%
same,Activity,AGS [25],10.45%
same,Activity,AGS [26],23.8%
same,Activity,AGS [27],2.25%
same,viability at 0.5 µM,AGS [28],59.2%
same,Activity,AGS [29],12.35%
same,Activity,AGS [30],27.6%
same,Activity,AGS [31],0.85%
same,Activity,AGS [32],Dose-dependent effect
same,Activity,AGS [33],Dose-dependent effect
same,inhibition,Tubulin (Sus scrofa),41%
COc1cc(Cn2cnc3c(Cl)ncnc32)cc(OC)c1,GI50,K562,> 100 µM
same,GI50,SH-SY5Y [1],> 100 µM
same,GI50,AGS [2],> 100 µM
COc1ccc(N(C)c2ncnc3c2ncn3C)cc1,GI50,K562,> 100 µM
same,GI50,SH-SY5Y [1],> 100 µM
same,GI50,AGS [2],> 100 µM
COc1ccc(Cn2cnc3c(Cl)ncnc32)cc1OC,GI50,K562,> 50 µM
same,GI50,SH-SY5Y [1],> 100 µM
same,GI50,AGS [2],> 100 µM
COc1cc(Cn2cnc3c(Cl)nc(Cl)nc32)cc(OC)c1,GI50,K562,4.6 µM
same,GI50,SH-SY5Y [1],1.7 µM
same,GI50,AGS [2],3.8 µM
same,CC50 at 48 h,[3],> 100 µM
same,inhibition,Tubulin (Sus scrofa),13%
COc1ccc(Cn2cnc3c(Cl)nc(Cl)nc32)cc1OC,GI50,K562,7 µM
same,GI50,SH-SY5Y [1],5.5 µM
same,GI50,AGS [2],11 µM
same,inhibition,Tubulin (Sus scrofa),22%
COc1ccc(Cn2cnc3c(Cl)ncnc32)cc1,GI50,K562,> 50 µM
same,GI50,SH-SY5Y [1],> 50 µM
same,GI50,AGS [2],29 µM
COc1ccc(N(C)c2ncnc3c2ncn3Cc2cc(OC)cc(OC)c2)cc1,GI50,K562,42 µM
same,GI50,SH-SY5Y [1],> 100 µM
same,GI50,AGS [2],> 100 µM
COc1ccc(N(C)c2nc(Cl)nc3[nH]cnc23)cc1,GI50,K562,> 100 µM
same,GI50,SH-SY5Y [1],> 100 µM
same,GI50,AGS [2],30 µM
COc1cc(Cn2cnc3c(Cl)nc(Cl)nc32)cc(OC)c1OC,GI50,K562,4.3 µM
same,GI50,SH-SY5Y [1],9.6 µM
same,GI50,AGS [2],9.4 µM
same,inhibition,Tubulin (Sus scrofa),13%
